Blank lines part the entries; values can stand above or below the compound they belong to. The source made the active and inactive calls. The rule behind the calls is not given here.
Columns and labels:
Tubulin (Homo sapiens) [1] = target: T1, Tubulin (Homo sapiens) (UniProt P68371+Q9H4B7+P0DPH7+P68366+Q13509+Q71U36+P04350+Q3ZCM7+P07437+P68363+Q9BQE3+Q6PEY2+Q13885+Q9BVA1+Q9BUF5); experiment: Inhibition of tubulin (unknown origin) polymerization pre-incubated for 5 mins by spectrophotometry; assay type: protein-complex assay
HUVEC [2] = experiment: Antivascular activity in HUVECs assessed as inhibition of cell migration incubated for 20 hrs by phase contrast microscopy based wound healing migration assay; assay type: functional; details: Homo sapiens
Method in brief: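 HUVECs grown to confluence in DMEM, then serum-starved for 16 h. Monolayer scratched with a pipet tip and washed with PBS. Serum-free DMEM with vehicle or 50, 100 or 500 nM compound added. Imaged after 20–24 h; migrated cells counted manually and expressed relative to vehicle wells; t-test.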

HUVEC [3] = experiment: Antivascular activity in HUVECs assessed as disruption of capillary-like tubes at 50 to 500 nM incubated for 6 hrs by matrigel based tube formation assay; assay type: functional, cell-based; details: Homo sapiens
Method in brief: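 HUVECs (2−4 × 10^4) in DMEM seeded on Matrigel polymerized at 37 °C for 30 min. Treated with 50, 100 or 500 nM compound or vehicle at 37 °C. Capillary networks photographed after 6 h and quantified; significance by t-test.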

Tubulin (Homo sapiens) [4] = target: T1, Tubulin (Homo sapiens); experiment: Inhibition of tubulin polymerization in human HepG2 cells assessed as abnormal mitotic spindles at 1 uM after 24 hrs by immunofluorescence assay; assay type: cell-based
Method in brief: (§1)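 HepG2 cells seeded overnight, then given 1 μM compound or DMSO for 24 h; methanol-fixed, blocked 45 min in 5% BSA/PBS, α-tubulin primary antibody overnight at 4 °C, fluorescent secondary 1 h, DAPI nuclear counterstain; microtubules and spindles imaged by fluorescence microscopy.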

Tubulin (Homo sapiens) [5] = target: T1, Tubulin (Homo sapiens); experiment: Inhibition of tubulin polymerization in human HepG2 cells assessed as multiple tubulin bundles at 1 uM after 24 hrs by immunofluorescence assay; assay type: cell-based; method in brief: as §1
Tubulin (Homo sapiens) [6] = target: T1, Tubulin (Homo sapiens); experiment: Inhibition of tubulin polymerization in human HepG2 cells assessed as spindle formation alterations at 1 uM after 24 hrs by immunofluorescence assay; assay type: cell-based; method in brief: as §1
Tubulin (Homo sapiens) [7] = target: T1, Tubulin (Homo sapiens); experiment: Inhibition of tubulin polymerization in human HepG2 cells assessed as microtubule polymerization alterations at 1 uM after 24 hrs by immunofluorescence assay; assay type: cell-based; method in brief: as §1
[8] = Antiproliferative activity against human A2780S cells assessed as inhibition of cell proliferation after 48 hrs by MTT assay; assay type: functional, cell-based; details: A2780, 48 h
Method in brief: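 Cells grown in DMEM with 10% FBS, penicillin/streptomycin at 37 °C, 5% CO2. 1000 cells/well seeded, incubated overnight, then exposed to various doses for 48 h. MTT added for 4 h, formazan dissolved in DMSO, absorbance read at 590 nm. IC50 = concentration inhibiting proliferation by 50%, mean ± SEM of dose–response curves from at least three independent experiments.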

MCF7 = experiment: Antiproliferative activity against human MCF7 cells assessed as inhibition of cell proliferation after 48 hrs by MTT assay; assay type: functional, cell-based; details: MCF7, 48 h
Method in brief: (§2)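 Cells grown at 37 °C in humidified 5% CO2. K562, C26 and HCT lines in RPMI-1640; other lines in DMEM; both media with 10% FBS, penicillin and streptomycin. 1000 cells/well seeded, incubated overnight, then compound at various doses for 48 h. MTT added for 4 h, formazan dissolved in DMSO, absorbance read at 590 nm. IC50 from dose–response curves, mean ± SEM of at least three independent experiments.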

NCI-H358 = experiment: Antiproliferative activity against human NCI-H358 cells assessed as inhibition of cell proliferation after 48 hrs by MTT assay; assay type: functional, cell-based; details: NCI-H358, 48 h; method in brief: as §2
K562 = experiment: Antiproliferative activity against human K562 cells assessed as inhibition of cell proliferation after 48 hrs by MTT assay; assay type: functional, cell-based; details: K562, 48 h; method in brief: as §2
[9] = Antiproliferative activity against human HCT15 cells assessed as inhibition of cell proliferation after 48 hrs by MTT assay; assay type: functional, cell-based; details: HCT-15, 48 h; method in brief: as §2
U-251 = experiment: Antiproliferative activity against human U251 cells assessed as inhibition of cell proliferation after 48 hrs by MTT assay; assay type: functional, cell-based; details: U-251, 48 h; method in brief: as §2
[10] = Antiproliferative activity against human HCT116 cells assessed as inhibition of cell proliferation after 48 hrs by MTT assay; assay type: functional, cell-based; details: HCT-116, 48 h
HepG2 = experiment: Antiproliferative activity against human HepG2 cells assessed as inhibition of cell proliferation after 48 hrs by MTT assay; assay type: functional, cell-based; method in brief: as §2
[11] = Antiproliferative activity against human ES2 cells assessed as inhibition of cell proliferation after 48 hrs by MTT assay; assay type: functional, cell-based; details: ES-2, 48 h
[12] = Antiproliferative activity against human DLD1 cells assessed as inhibition of cell proliferation after 48 hrs by MTT assay; assay type: functional, cell-based; details: DLD-1, 48 h; method in brief: as §2
[13] = Antiproliferative activity against mouse C26 cells assessed as inhibition of cell proliferation after 48 hrs by MTT assay; assay type: functional, cell-based; details: C26, 48 h; method in brief: as §2
AGS = experiment: Antiproliferative activity against human AGS cells assessed as inhibition of cell proliferation after 48 hrs by MTT assay; assay type: functional, cell-based; method in brief: as §2
A-375 = experiment: Antiproliferative activity against human A375 cells assessed as inhibition of cell proliferation after 48 hrs by MTT assay; assay type: functional, cell-based; details: A-375, 48 h; method in brief: as §2
[14] = Solubility in PBS solution by nephelometry; assay type: physicochemical
Method in brief: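 Maximum soluble concentration in PBS, determined by nephelometry.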

Mus musculus [15] = experiment: Toxicity in mouse C26 cells xenografted Balb/C mouse assessed as body weight changes at 5 mg/kg, iv dosed every 4 days for 4 days; assay type: organism-based; set-up: dose 5 mg/kg, route intravenous; details: in vivo, 96 h
Method in brief: (§3)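 Xenografts: 5 × 10^6 tumour cells injected sc in right armpit/flank of 5−6-week-old female mice; at 100 mm3 tumour volume, randomized (6 per group) and dosed in vehicle of 2.5% Tween-80 and 2.5% ethanol; body weights and caliper tumour volumes recorded every 2 days, toxicity signs and mortality daily.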

Mus musculus [16] = experiment: Toxicity in cisplatin-resistant human […] cells xenografted Balb/C mouse assessed as mortality level at 5 mg/kg, iv dosed every 4 days for 4 days; assay type: organism-based, A2780cisR; set-up: dose 5 mg/kg, route intravenous; details: in vivo, 96 h
Method in brief: (§4)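 Female Balb/C or athymic nude mice, 5−6 weeks old, implanted sc in the right flank/armpit with 5 × 10^6 cells in HBSS. Once tumors reached 100 mm3, mice were randomized (6 per group) and dosed with vehicle (2.5% Tween-80, 2.5% ethanol) or drug. Toxicity signs and mortality observed daily. Body weight and caliper tumor volume measured every 2 days.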

Mus musculus [17] = experiment: Toxicity in mouse C26 cells xenografted Balb/C mouse assessed as mortality level at 5 mg/kg, iv dosed every 4 days for 4 days; assay type: organism-based; set-up: dose 5 mg/kg, route intravenous; details: in vivo, 96 h; method in brief: as §4
[18] = Antitumor activity against cisplatin-resistant human […] cells xenografted in Balb/C mouse assessed as tumor mass changes at 5 mg/kg, iv dosed every 4 days for 4 days; assay type: functional, A2780cisR
Method in brief: (§5)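 Female Balb/c or athymic nude mice, 5–6 weeks old. 5 × 10^6 cells in HBSS implanted sc in the right flank/armpit. Treatment began at tumor volume 100 mm3, 6 mice per group; vehicle was 2.5% Tween-80 and 2.5% ethanol. Tumor volume (π/6 × L × W²) and body weight measured every 2 days. Inhibition = (1 − treated/control tumor weight) × 100%.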

[19] = Antiproliferative activity against taxol resistant human HCT8 cells assessed as inhibition of cell proliferation after 48 hrs by MTT assay; assay type: functional, cell-based; details: HCT-8, 48 h; method in brief: as §2
Mus musculus [20] = experiment: Toxicity in cisplatin-resistant human […] cells xenografted Balb/C mouse assessed as body weight changes at 5 mg/kg, iv dosed every 4 days for 4 days; assay type: organism-based, A2780cisR; set-up: dose 5 mg/kg, route intravenous; details: in vivo, 96 h; method in brief: as §3
[21] = Antiproliferative activity against taxol resistant human […] cells assessed as inhibition of cell proliferation after 48 hrs by MTT assay; assay type: functional, cell-based; details: A2780, 48 h; method in brief: as §2
[22] = Antitumor activity against mouse C26 cells xenografted in Balb/C mouse assessed as tumor mass changes at 5 mg/kg, iv dosed every 4 days for 4 days; assay type: functional; method in brief: as §5

Compound: COc1ccc(/C=C/C(=O)c2ccc(OC)c3c2OC(C)(C)C=C3)cc1N
inhibition (Tubulin (Homo sapiens) [1]): Dose-dependent effect
inhibition (HUVEC [2]): Dose-dependent effect
inhibition (HUVEC [3]): Dose-dependent effect
inhibition (Tubulin (Homo sapiens) [4]): Active
inhibition (Tubulin (Homo sapiens) [5]): Active
inhibition (Tubulin (Homo sapiens) [6]): Active
inhibition (Tubulin (Homo sapiens) [7]): Active

Compound: COc1cc2c(c(OC)c1OC)-c1ccc(OC)c(=O)cc1[C@@H](NC(C)=O)CC2 [COLCHICINE]
IC50 [8]: 4 nM
IC50 (MCF7): 58 nM
IC50 (NCI-H358): 4 nM
IC50 (K562): 16 nM
IC50 [9]: 16 nM
IC50 (U-251): 20 nM
IC50 [10]: 15 nM
IC50 (HepG2; Homo sapiens, HepG2, 48 h): 42 nM
IC50 [11]: 18 nM
IC50 [12]: 11 nM
IC50 [13]: 344 nM
IC50 (AGS): 9 nM
IC50 (A-375): 12 nM

Compound: COc1ccc(/C=C/C(=O)c2ccc(OC)c3c2OC(C)(C)C=C3)cc1N.CS(=O)(=O)O
solubility kinetic [14]: 50 µg/mL
IC50 (HepG2; hepg2): 10 nM

Compound: COc1ccc(/C=C/C(=O)c2ccc(OC)c3c2OC(C)(C)C=C3)cc1NCCN1CCOCC1
IC50 (K562): > 2000 nM
IC50 (HepG2; Homo sapiens, HepG2, 48 h): > 2000 nM
IC50 (A-375): > 2000 nM

Compound: COc1ccc(/C=C/C(=O)c2ccc(OC)c3c2OC(C)(C)C=C3)cc1NS(=O)(=O)c1ccc(C)cc1
IC50 (K562): > 2000 nM
IC50 (HepG2; Homo sapiens, HepG2, 48 h): > 2000 nM
IC50 (A-375): > 2000 nM

Compound: CC(=O)O[C@H]1C(=O)[C@@]2(C)[C@H]([C@H](OC(=O)c3ccccc3)[C@]3(O)C[C@H](OC(=O)[C@H](O)[C@@H](NC(=O)c4ccccc4)c4ccccc4)C(C)=C1C3(C)C)[C@]1(OC(C)=O)CO[C@@H]1C[C@@H]2O [PACLITAXEL]
IC50 [8]: 4 nM
IC50 (MCF7): 132 nM
IC50 (NCI-H358): 2 nM
Activity (Mus musculus [15]): -3.7%
Activity (Mus musculus [16]): Non-toxic
Activity (Mus musculus [17]): Non-toxic
IC50 [9]: 24 nM
Activity [18]: 69%
IC50 [19]: 266 nM
IC50 (U-251): 23 nM
IC50 (HepG2; Homo sapiens, HepG2, 48 h): 38 nM
Activity (Mus musculus [20]): -5.6%
IC50 [21]: 107 nM
Activity [22]: 76%
IC50 [12]: 16 nM
IC50 [13]: 210 nM
IC50 (AGS): 8 nM

Compound: COc1ccc(/C=C/C(=O)c2ccc(OC)c3c2OC(C)(C)C=C3)cc1NS(C)(=O)=O
IC50 (K562): 1770 nM
IC50 (HepG2; Homo sapiens, HepG2, 48 h): 2000 nM
IC50 (A-375): 1800 nM

Compound: C#CCNc1cc(/C=C/C(=O)c2ccc(OC)c3c2OC(C)(C)C=C3)ccc1OC
IC50 (K562): 1580 nM
IC50 (HepG2; Homo sapiens, HepG2, 48 h): 1640 nM
IC50 (A-375): 1600 nM

Compound: CNc1cc(/C=C/C(=O)c2ccc(OC)c3c2OC(C)(C)C=C3)ccc1OC
IC50 (K562): > 2000 nM
IC50 (HepG2; Homo sapiens, HepG2, 48 h): > 2000 nM
IC50 (A-375): > 2000 nM

Second part, the compound after the results:

IC50 (K562): 890 nM
IC50 (HepG2; Homo sapiens, HepG2, 48 h): 280 nM
IC50 (A-375): 700 nM
Compound: COc1ccc(/C=C/C(=O)c2ccc(OC)c3c2OC(C)(C)C=C3)cc1NC(=O)CN

IC50 (K562): 114 nM
IC50 (HepG2; Homo sapiens, HepG2, 48 h): > 2000 nM
IC50 (A-375): > 2000 nM
Compound: COc1ccc(/C=C/C(=O)c2ccc(OC)c3c2OC(C)(C)C=C3)cc1N(Cc1ccccc1)Cc1ccccc1

IC50 (K562): 220 nM
IC50 (HepG2; Homo sapiens, HepG2, 48 h): 110 nM
IC50 (A-375): 360 nM
Compound: COc1ccc(/C=C/C(=O)c2ccc(OC)c3c2OC(C)(C)C=C3)cc1NC(=O)[C@@H](C)N

IC50 (K562): 1120 nM
IC50 (HepG2; Homo sapiens, HepG2, 48 h): 840 nM
IC50 (A-375): 1120 nM
Compound: C=CC(=O)Nc1cc(/C=C/C(=O)c2ccc(OC)c3c2OC(C)(C)C=C3)ccc1OC

IC50 (K562): 800 nM
IC50 (HepG2; Homo sapiens, HepG2, 48 h): 910 nM
IC50 (A-375): 920 nM
Compound: CCC(=O)Nc1cc(/C=C/C(=O)c2ccc(OC)c3c2OC(C)(C)C=C3)ccc1OC
